Compound activity (PubChem)
FXIa inh 1536 = factor XIa (human) inhibition. 220,000 compounds, 0.14% hits. AID 798. inhibition, % at 5 µM. purified FXIa, Boc-Glu-Ala-Arg-AMC fluorogenic substrate. P03951;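 active = inhibition of at least 40%; inactive = inhibition below 40%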;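 also: fluorescence of freed AMC excited at 355 nm; 0% = enzyme without compound and 100% = no enzyme blank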
Target sequence (P03951 19-387 limits assumed): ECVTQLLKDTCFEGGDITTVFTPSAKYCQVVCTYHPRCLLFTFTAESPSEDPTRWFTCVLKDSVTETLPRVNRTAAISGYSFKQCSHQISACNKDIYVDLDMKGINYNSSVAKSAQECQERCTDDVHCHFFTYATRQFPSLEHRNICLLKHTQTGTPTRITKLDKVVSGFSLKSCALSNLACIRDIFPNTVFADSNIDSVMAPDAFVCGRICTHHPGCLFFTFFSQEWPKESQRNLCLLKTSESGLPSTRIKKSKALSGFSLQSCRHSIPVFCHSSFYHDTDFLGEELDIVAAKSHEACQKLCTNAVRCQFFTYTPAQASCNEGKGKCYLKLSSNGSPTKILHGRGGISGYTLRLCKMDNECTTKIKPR
Target sequence (P03951 388-625 limits assumed): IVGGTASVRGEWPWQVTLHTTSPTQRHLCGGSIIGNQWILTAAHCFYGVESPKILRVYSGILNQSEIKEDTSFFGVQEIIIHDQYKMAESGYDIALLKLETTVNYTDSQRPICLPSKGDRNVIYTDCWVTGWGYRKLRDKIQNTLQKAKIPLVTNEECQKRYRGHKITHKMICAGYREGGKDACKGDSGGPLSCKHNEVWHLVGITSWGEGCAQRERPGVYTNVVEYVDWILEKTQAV
FXIIa inh = factor XIIa (human) inhibition; purified FXIIa, Boc-QGR-AMC fluorogenic substrate, 2 h; inhibition, % at 5 µM; 220,000 compounds, 0.3% hits; AID 800; in the data active = inhibition above about 40%;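 also: 0% = enzyme with no compound and 100% = blank without enzyme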
thrombin 1536 = inhibitors of human thrombin; inhibition, % at 5 µM; P00734; 220,000 compounds, 0.26% hits; alpha-thrombin, Boc-VPR-AMC fluorogenic substrate cleavage;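 active = inhibition at or above 40%; inactive = inhibition below 40%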;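 also: 0% = enzyme with no compound and 100% = wells without enzyme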
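Material: human alpha-thrombin enzyme / Medium: pH 7.5 Tris (50 mM) with NaCl 150 mM, Tween 20 0.05% / Compound: single-point dosing at 5 µM, 0.2% DMSO / Incubation: enzyme reaction carried out at room temperature / Detection: AMC fluorescence, 355/460 nm / Read-out basis: percent inhibition scaled between no-compound controls and no-enzyme blanks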
KLK5 inh = inhibitors of human kallikrein 5; Q9Y337; recombinant hK5, fluorogenic AMC substrate cleavage; inhibition, % at 5 µM; 210,000 compounds, 0.59% hits; AID 873;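 active = inhibition of 40% or more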;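 also: 0% = enzyme controls without compound and 100% = no-enzyme blanks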
* hit, by the source's call. A selection: hits, their analogues and other compounds. The true share with any hit is near 1%.

For O=C(O)CP(=O)(c1ccccc1)c1ccccc1 the results were FXIa inh 1536 2.3, FXIIa inh 17.8, thrombin 1536 9.5 and KLK5 inh 41.8*.
Screening O=C(NCCNC(=O)c1cc(OCC(F)(F)F)ccc1OCC(F)(F)F)Nc1ccc(OC(F)(F)F)cc1 returned FXIa inh 1536 8.2, FXIIa inh 18.1, thrombin 1536 2.7 and KLK5 inh 48.9*.
`COc1ccc(NC(=O)n2nc(OC(=O)c3cccs3)cc2N)cc1` gave FXIa inh 1536 18.2, FXIIa inh 19.2, thrombin 1536 46.4* and KLK5 inh 6.6.
`O=Cc1ccccc1Oc1ccccc1` gave FXIa inh 1536 -6.9, FXIIa inh -9.1, thrombin 1536 -3.6 and KLK5 inh 3.0.
Screening CCOC(=O)/C(=N\Nc1cccc(C(F)(F)F)c1)N1CCOCC1 returned FXIa inh 1536 29.0, FXIIa inh 24.4, thrombin 1536 2.6 and KLK5 inh 52.0*.
`O=C(Nc1ccc(F)cc1)Nc1cc(OCC(F)(F)F)cc(OCC(F)(F)F)c1` gave FXIa inh 1536 15.9, FXIIa inh 55.3*, thrombin 1536 24.7 and KLK5 inh 29.9.
`COC(=O)C1CSC(c2ccc(Cl)cc2)N1C(=O)c1ccccc1` (stereo not given) gave FXIa inh 1536 -1.6, FXIIa inh 11.4, thrombin 1536 4.2 and KLK5 inh -7.1.
N/C(=N\OC(=O)c1cccc(Cn2cc(C(F)(F)F)ccc2=O)c1)c1ccc(Cl)cc1 was read as FXIa inh 1536 35.2, FXIIa inh 33.9, thrombin 1536 15.3 and KLK5 inh 51.8*.
`O=C(NCCSCc1ccc(Cl)cc1)c1cccs1` gave FXIa inh 1536 -2.9, FXIIa inh 8.1, thrombin 1536 -4.8 and KLK5 inh -5.8.
For COC(=O)C(=Cc1ccccc1[N+](=O)[O-])C(=O)OC the results were FXIa inh 1536 -4.1, FXIIa inh 9.1, thrombin 1536 -0.9 and KLK5 inh 1.8.
Screening O=C(Cn1c(-c2ccccn2)nc2ccccc21)N/N=C/c1cccnc1 returned FXIa inh 1536 47.7*, FXIIa inh 30.5, thrombin 1536 13.3 and KLK5 inh 113.0*.
For COc1ccc(/C(C)=N/NS(=O)(=O)c2cc(C)ccc2C)c(OC)c1 the results were FXIa inh 1536 -3.6, FXIIa inh 3.0, thrombin 1536 1.2 and KLK5 inh -8.9.
For Cc1ccc(C)c(C2=CSC3=NCCN23)c1 the results were FXIa inh 1536 6.1, FXIIa inh 17.7, thrombin 1536 12.4 and KLK5 inh 79.9*.
`CCc1c(C)nc2ccc(Br)cc2c1SCCC#N` gave FXIa inh 1536 -4.8, FXIIa inh -4.7, thrombin 1536 -6.7 and KLK5 inh -5.2.
`Cc1cc(OC(=O)c2ccc(Cl)cc2Cl)nc(C)n1` gave FXIa inh 1536 6.5, FXIIa inh 45.4*, thrombin 1536 4.1 and KLK5 inh -53.3.
Screening CCSCc1nnc(SCC(=O)Nc2nc(C)cs2)n1C returned FXIa inh 1536 -1.2, FXIIa inh 4.0, thrombin 1536 1.3 and KLK5 inh -6.4.
COc1ccc(S(=O)(=O)Nc2cc3c4c(oc3c3ccccc23)CC(C)(C)CC4=O)cc1 was read as FXIa inh 1536 3.0, FXIIa inh -4.6, thrombin 1536 23.7 and KLK5 inh 47.5*.
For COc1ccc(N(CC(O)CN2C(=O)NC(C)(C)C2=O)S(=O)(=O)c2ccc(C)cc2)cc1 (stereo not given) the results were FXIa inh 1536 2.4, FXIIa inh -7.8, thrombin 1536 -4.6 and KLK5 inh -13.7.
`Cc1cc(Cl)ccc1Oc1ccccc1C(=O)CC#N` gave FXIa inh 1536 -2.7, FXIIa inh 4.7, thrombin 1536 -6.9 and KLK5 inh -8.3.
Screening COC(=O)C1C/C(=N\NS(=O)(=O)c2ccc(C)cc2)c2sccc2C1 (stereo not given) returned FXIa inh 1536 7.7, FXIIa inh 7.8, thrombin 1536 1.1 and KLK5 inh -8.6.
Cc1ccc(NC(=O)NCCN2C(=O)C3C4C=CC(C4)C3C2=O)cc1 (stereo not given) was read as FXIa inh 1536 -1.6, FXIIa inh 2.0, thrombin 1536 -0.8 and KLK5 inh 1.1.
`O=C(N/N=C(\CC(=O)c1cccs1)C(F)(F)F)c1ccncc1` gave FXIa inh 1536 36.9, FXIIa inh 23.5, thrombin 1536 8.2 and KLK5 inh 61.4*.
`COc1cc(/C=C/c2nc3ccc([N+](=O)[O-])cc3s2)ccc1OCC(=O)O` gave FXIa inh 1536 1.9, FXIIa inh 7.3, thrombin 1536 -1.5 and KLK5 inh 2.9.
`CSCCC(NC(=O)c1cccc(C)c1)C(=O)OCC(=O)NC(=O)c1cccn1C` (stereo not given) gave FXIa inh 1536 3.4, FXIIa inh 10.3, thrombin 1536 48.4* and KLK5 inh 6.1.
Screening CC(C)(C)OC(=O)CC[C@@H](C(=O)N1CCN(C(=O)OC(C)(C)C)CC1)n1cc(C(Cc2ccc(O)cc2)NC(=O)OC(C)(C)C)nn1 (stereo not given in full) returned FXIa inh 1536 2.4, FXIIa inh 11.4, thrombin 1536 6.1 and KLK5 inh 3.9.
`Cc1ccc(C(=O)NC(C)C(c2cccs2)N2CCCC2)s1` (stereo not given) gave FXIa inh 1536 36.6, thrombin 1536 45.1* and KLK5 inh 15.6.
`CC(C)CNC(=O)Nc1ccc(F)c(Cl)c1` gave FXIa inh 1536 52.3*, FXIIa inh 29.8, thrombin 1536 26.4 and KLK5 inh 14.4.
`O=C(/C=C\c1ccc2c(c1)OCO2)CC1(O)C(=O)Nc2ccccc21` (stereo not given) gave FXIa inh 1536 -1.0, FXIIa inh 6.3, thrombin 1536 -4.2 and KLK5 inh -2.5.
Screening CCC(=O)Nc1nnc(SCC(=O)NCCc2ccc(OC)c(OC)c2)s1 returned FXIa inh 1536 -7.9, FXIIa inh -9.8, thrombin 1536 1.2 and KLK5 inh -27.0.
Screening CCN(CC)S(=O)(=O)c1cnccc1N1CCN(c2cccc(Cl)c2)CC1 returned FXIa inh 1536 -3.2, FXIIa inh 1.3, thrombin 1536 -6.1 and KLK5 inh -13.2.
For COc1ccc(-n2c3c(cc(C(=O)N4CCC(C)CC4)c2=O)C(=O)CC(C)(C)C3)cc1 the results were FXIa inh 1536 1.4, FXIIa inh 8.6, thrombin 1536 -6.2 and KLK5 inh -0.9.
Cn1c(=O)cc(OCCCC(=O)NC2CCCC2)c2ccccc21 was read as FXIa inh 1536 17.0, FXIIa inh 22.5, thrombin 1536 16.8 and KLK5 inh 70.0*.
Screening Cc1ccc(NC(=O)C(C)N2CCOCC2)c(C(=O)c2ccccc2)c1 (stereo not given) returned FXIa inh 1536 4.5, FXIIa inh 14.3, thrombin 1536 19.4 and KLK5 inh 42.5*.
O=C(Nc1ccc(F)cc1F)c1ccc(-n2cccn2)nc1 was read as FXIa inh 1536 -4.3, FXIIa inh 3.5, thrombin 1536 -1.8 and KLK5 inh -0.4.
Cc1cc(C(C#N)c2cccc(Cl)c2)n2ncnc2n1 (stereo not given) was read as FXIa inh 1536 14.4, FXIIa inh 41.9*, thrombin 1536 0.6 and KLK5 inh -1.1.
For C/C=C(\C)C(=O)OC1c2c(ccc3ccc(=O)oc23)OC(C)(C)C1OC(C)=O (stereo not given) the results were FXIa inh 1536 45.4*, FXIIa inh 38.7, thrombin 1536 -5.3 and KLK5 inh -3.4.
For CC(=O)c1ccc(OCC(O)CN2C(C)CCCC2C)cc1 (stereo not given) the results were FXIa inh 1536 2.3, FXIIa inh 12.5, thrombin 1536 13.8 and KLK5 inh 52.4*.
